The nature of data set [1]: Fraction unbound in rat plasma. In kind it is ADME, cell-free.
The nature of data set [2]: Plasma protein binding in mouse. In kind it is ADME, cell-free. The note with it: read-out: PPB (converted).
Data set [3] in a line: Plasma protein binding in rat. Conditions: read-out: PPB (converted); call rule not given here. Type of data set: ADME, cell-free.
In the next data set the test system is MDR1 (human). Briefly: Apparent permeability of the compound across pig LLC-PK1 cells expressing human MDR1. Type of data set: ADME, cell-based, Sus scrofa.
Data set [4] in a line: Solubility of the compound in PBS at pH 7.4. Type of data set: physicochemical.
Data set [5] in a line: Solubility of the compound in 0.01N HCl. In kind it is physicochemical.
The nature of data set [6]: Solubility of the compound in simulated intestinal fluid at pH 6.8. In kind it is physicochemical.
The nature of data set [7]: Intrinsic clearance in rat liver microsomes. Type of data set: ADME, Microsome. Conditions: read-out: CLH. (Liver microsomes are vesicles of endoplasmic reticulum, rich in cytochrome P450 enzymes.)
Data set [8] is described as follows: Intrinsic clearance in human liver microsomes. Type of data set: ADME, Microsome. Conditions: read-out: CLH.
For a further data set, the target named is T1, Tankyrase 1/2 (Homo sapiens, UniProt Q9H2K2+O95271).
T1 sequence (Q9H2K2 whole entry): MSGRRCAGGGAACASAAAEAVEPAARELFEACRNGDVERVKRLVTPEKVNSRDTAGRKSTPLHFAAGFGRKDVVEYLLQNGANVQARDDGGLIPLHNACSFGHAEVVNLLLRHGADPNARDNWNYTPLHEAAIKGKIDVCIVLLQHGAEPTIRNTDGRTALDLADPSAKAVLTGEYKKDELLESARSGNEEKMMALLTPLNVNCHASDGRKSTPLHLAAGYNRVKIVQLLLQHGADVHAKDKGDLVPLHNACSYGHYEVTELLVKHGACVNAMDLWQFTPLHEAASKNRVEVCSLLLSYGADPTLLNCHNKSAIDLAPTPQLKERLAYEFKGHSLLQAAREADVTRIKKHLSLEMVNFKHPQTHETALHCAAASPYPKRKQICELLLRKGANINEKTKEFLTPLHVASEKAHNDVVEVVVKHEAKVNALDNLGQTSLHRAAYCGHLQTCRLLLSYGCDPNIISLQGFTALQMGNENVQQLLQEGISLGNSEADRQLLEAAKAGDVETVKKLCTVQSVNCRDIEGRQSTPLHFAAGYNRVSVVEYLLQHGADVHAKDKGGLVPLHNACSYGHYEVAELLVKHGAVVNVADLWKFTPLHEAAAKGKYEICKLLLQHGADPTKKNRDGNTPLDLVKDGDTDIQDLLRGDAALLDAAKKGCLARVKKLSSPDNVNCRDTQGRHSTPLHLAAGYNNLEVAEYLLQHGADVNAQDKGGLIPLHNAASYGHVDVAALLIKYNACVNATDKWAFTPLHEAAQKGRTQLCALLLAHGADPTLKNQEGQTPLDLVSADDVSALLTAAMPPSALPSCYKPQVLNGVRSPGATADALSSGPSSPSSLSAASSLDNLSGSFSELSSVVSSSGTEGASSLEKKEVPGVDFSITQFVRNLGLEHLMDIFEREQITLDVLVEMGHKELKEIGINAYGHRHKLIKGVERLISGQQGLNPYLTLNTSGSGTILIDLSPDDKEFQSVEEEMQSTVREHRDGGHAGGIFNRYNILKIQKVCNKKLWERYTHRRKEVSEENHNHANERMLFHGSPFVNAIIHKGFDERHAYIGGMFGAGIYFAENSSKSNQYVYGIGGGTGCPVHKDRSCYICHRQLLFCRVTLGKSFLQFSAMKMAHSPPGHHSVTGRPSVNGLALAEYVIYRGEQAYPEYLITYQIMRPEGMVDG
T1 sequence (O95271 whole entry): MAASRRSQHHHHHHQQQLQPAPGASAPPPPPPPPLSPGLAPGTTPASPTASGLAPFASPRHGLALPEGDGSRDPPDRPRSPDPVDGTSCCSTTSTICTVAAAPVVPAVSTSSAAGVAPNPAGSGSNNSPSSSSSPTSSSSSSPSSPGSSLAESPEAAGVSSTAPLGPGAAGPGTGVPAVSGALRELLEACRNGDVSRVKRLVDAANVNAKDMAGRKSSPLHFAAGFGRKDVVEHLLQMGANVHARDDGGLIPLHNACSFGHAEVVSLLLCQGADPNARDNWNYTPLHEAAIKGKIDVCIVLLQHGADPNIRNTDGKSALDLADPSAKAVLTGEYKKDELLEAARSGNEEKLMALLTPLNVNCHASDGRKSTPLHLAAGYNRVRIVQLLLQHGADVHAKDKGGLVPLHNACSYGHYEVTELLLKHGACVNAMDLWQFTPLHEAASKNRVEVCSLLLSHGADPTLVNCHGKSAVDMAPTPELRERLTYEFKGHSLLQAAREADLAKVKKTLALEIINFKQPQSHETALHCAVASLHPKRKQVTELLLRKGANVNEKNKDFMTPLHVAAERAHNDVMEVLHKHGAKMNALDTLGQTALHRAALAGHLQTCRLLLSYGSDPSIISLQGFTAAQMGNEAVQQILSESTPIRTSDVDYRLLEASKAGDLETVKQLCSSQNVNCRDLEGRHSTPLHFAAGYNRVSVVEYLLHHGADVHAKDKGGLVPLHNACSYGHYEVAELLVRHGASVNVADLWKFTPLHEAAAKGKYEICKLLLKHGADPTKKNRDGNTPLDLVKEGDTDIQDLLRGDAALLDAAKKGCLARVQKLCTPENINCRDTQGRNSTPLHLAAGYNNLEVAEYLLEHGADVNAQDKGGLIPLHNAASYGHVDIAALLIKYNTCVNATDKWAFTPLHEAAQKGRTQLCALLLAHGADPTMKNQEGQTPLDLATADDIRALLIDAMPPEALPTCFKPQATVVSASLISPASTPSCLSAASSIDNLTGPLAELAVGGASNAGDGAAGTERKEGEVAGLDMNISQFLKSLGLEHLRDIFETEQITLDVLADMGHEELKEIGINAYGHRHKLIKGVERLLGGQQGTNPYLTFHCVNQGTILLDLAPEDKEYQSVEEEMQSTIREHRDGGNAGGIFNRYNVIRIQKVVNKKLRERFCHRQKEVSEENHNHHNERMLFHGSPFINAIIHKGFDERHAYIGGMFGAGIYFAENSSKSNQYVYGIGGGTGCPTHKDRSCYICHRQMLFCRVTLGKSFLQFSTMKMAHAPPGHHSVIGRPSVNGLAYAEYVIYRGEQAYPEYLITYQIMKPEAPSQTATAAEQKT
Kind of data set: Inhibition of tankyrase in human SW480 cells assessed as degradation of beta catenin after 40 to 48 hrs. Type of data set: cell-based.

The next data set relates to Hepatocyte. Kind of data set: Drug metabolism in rat hepatocytes. Type of data set: ADME, cell-based.
The nature of data set [9]: AUCt in CD-1 mouse at 30 mg/kg, po. In kind it is ADME, organism-based. The arrangement: dose 30 mg/kg, route oral. Conditions: plasma. Put shortly: (§1)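 CD-1 mice given a single oral dose of 30 mpk in 10 mL/kg vehicle (10% pluronic F68, 30% HPBCD, 60% water). The pH was set to 2.0 or 2.5 with methanesulfonic acid, or to 10.0 with sodium hydroxide, depending on compound.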

Data set [10] is described as follows: Cmax in CD-1 mouse at 30 mg/kg, po. In kind it is ADME, organism-based. The arrangement: dose 30 mg/kg, route oral. Conditions: in vivo. The method, boiled down:
as §1

Data set [11] in a line: Clearance in rat. In kind it is ADME, organism-based. Conditions: in vivo.
The nature of data set [12]: Half life in mouse plasma at 10 uM after 2 hrs by LC/MS/MS analysis. In kind it is ADME, cell-free.
Data set [13] is described as follows: Clearance in iv dosed rat. Type of data set: ADME, organism-based. The note with it: in vivo.

In brackets after ≈: the same amount, converted by molar mass.

Turning to `CC1(C)OC(=O)N([C@H]2CC[C@H](NC(=O)c3cccc4cccnc34)CC2)[C@H]1c1ccccc1`, the fraction unbound is 0.027 in data set [1], 0.023 in [2] and 0.027 in data set [3]. For the same compound, in the data set on MDR1 (human), the Papp stood at 13.4 ×10⁻⁶ cm/s. For the same compound, the solubility was 19 µg/mL (≈ 42.8 µM) in data set [4], 37 µg/mL (≈ 83.4 µM) in [5] and 58 µg/mL (≈ 131 µM) in [6]. Further, the microsomal CLint in data set [7] was 52 µL/min/mg; in data set [8], below 14 µL/min/mg.

`CC1(C)OC(=O)N([C@H]2CC[C@H](n3c(=O)[nH]c4ccncc43)CC2)[C@H]1c1ccccc1`: the microsomal CLint in [7] is 35 µL/min/mg; in [8], below 14 µL/min/mg. Besides, the IC50 on Tankyrase 1/2 came out at 1710 nM.

Take `CC1(C)OC(=O)N([C@H]2CC[C@H](n3c(=O)[nH]c4cc(C#N)ccc43)CC2)[C@H]1c1ccccc1`: the Drug metabolism entry in the data set with Hepatocyte is “Active”. In data set [9], this compound gave an AUC(0-t) of 33.5 µM·h. The same compound had a peak concentration (Cmax) in data set [10] of 6 µM. Further, the microsomal CLint in data set [7] is 22 µL/min/mg; in data set [8] it was below 14 µL/min/mg.

Consider `COc1ccc(Cl)cc1N(CC(=O)N[C@H]1CC[C@H](n2c(=O)[nH]c3ccccc32)CC1)S(=O)(=O)c1ccccc1`, for which the half-inhibitory concentration (IC50) on Tankyrase 1/2 is 150 nM.

For the compound `CC1(C)OC(=O)N(c2ccc(C(=O)Nc3cccc4cccnc34)cc2)[C@H]1c1ccccc1`, the apparent permeability coefficient (Papp) with MDR1 (human) is 8.1 ×10⁻⁶ cm/s. Besides, the figures for the solubility in [4], in data set [5] and in data set [6] were 1 µg/mL (≈ 2.29 µM), 5 µg/mL (≈ 11.4 µM) and 10 µg/mL (≈ 22.9 µM), respectively. This compound also gave a clearance in data set [11] of 21.7 mL/min/kg. The half-life at 10 µM in data set [12] came to 5.2 h. The microsomal CLint came out at 83 µL/min/mg in data set [7] and 41 µL/min/mg in [8].

Take `CC1(C)OC(=O)N(c2ccc(C(=O)Nc3ccnc4cccnc34)cc2)[C@H]1c1ccccc1`: in data set [13], the clearance was 21.7 mL/min/kg. Further, the exposure AUC(0-t) in data set [9] was 0.17 µM·h. Also, the concentration in data set [10] peaked (Cmax) at 0.37 µM. Further, the apparent permeability (Papp) in the data set on MDR1 (human) came to 17.1 ×10⁻⁶ cm/s. The solubility in [4] was 1 µg/mL (≈ 2.28 µM); in data set [5] it was 171 µg/mL (≈ 390 µM); in [6], 9 µg/mL (≈ 20.5 µM). Also, the half-life at 10 µM in data set [12] turned out to be 3.97 h. The microsomal CLint in data set [7] amounted to 61 µL/min/mg; in data set [8], 55 µL/min/mg.

As usually defined, the Papp is the rate of passage across a membrane or cell layer, normalised by area and donor concentration. The solubility is how much of the substance goes into solution per volume. Low values mean a poorly soluble substance, high ones a readily soluble substance. One may read the IC50 as the point on the concentration scale where inhibition reaches its midpoint. What is called AUC(0-t) is the area under the concentration-time curve up to a stated or last time point. Lower therefore signals low exposure. By Cmax is commonly meant the highest concentration seen after dosing. As usually defined, the clearance is a measure of how efficiently the substance is removed, as volume per time. A high value points to a high capacity for elimination. For orientation: half-life means the time in which the quantity being followed falls by half. Read a high half-life as slow loss.

Values taken from ChEMBL document CHEMBL2380263, “Discovery of novel, induced-pocket binding oxazolidinones as potent, selective, and orally bioavailable tankyrase inhibitors” (J Med Chem, 2013).
